Holding throughout (format): functional
Test [1] deals with Mycobacterium tuberculosis. Kind of test: Antimycobacterial activity against Mycobacterium tuberculosis H37Rv 331/88 after 14 days by micromethod. The following applies: H37Rv 331/88, 336 h. In outline:
(§1)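 Micromethod in Sula semisynthetic medium, with compounds added as DMSO solutions at 1000, 500, 250, 125, 62, 32, 16, 8, 4, 2, 1, 0.5, 0.25. Inoculum dilutions: H37Rv 10^-3; M. avium 330/88 10^-5; M. kansasii 235/80 10^-4; M. kansasii 6509/96 10^-5. Incubated at 37 °C, read at 14 and 21 days, and at 7 days for M. kansasii. MIC was the lowest concentration inhibiting growth.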

In test [2] the test system is Mycobacterium tuberculosis. Description: Antimycobacterial activity against Mycobacterium tuberculosis H37Rv 331/88 after 21 days by micromethod. The following applies: H37Rv 331/88, 504 h. In outline:
as §1

Test [3] relates to Mycobacterium avium. Description: Antimycobacterial activity against multidrug-resistant Mycobacterium avium 330/88 after 14 days by micromethod. The following applies: 330/88, 336 h. In outline:
as §1

The subject of test [4] is Mycobacterium avium. Description: Antimycobacterial activity against multidrug-resistant Mycobacterium avium 330/88 after 21 days by micromethod. The following applies: 330/88, 504 h. In outline:
as §1

In test [5] the test system is Mycobacterium kansasii. Description: Antimycobacterial activity against Mycobacterium kansasii 235/80 after 7 days by micromethod. The following applies: 235/80, 168 h. In outline:
as §1

The test system of test [6] is Mycobacterium kansasii. Kind of test: Antimycobacterial activity against Mycobacterium kansasii 235/80 after 14 days by micromethod. The following applies: 235/80, 336 h. Summed up:
as §1

The subject of test [7] is Mycobacterium kansasii. Kind of test: Antimycobacterial activity against Mycobacterium kansasii 235/80 after 21 days by micromethod. The following applies: 235/80, 504 h. In outline:
as §1

Test [8] relates to Mycobacterium kansasii. Description: Antimycobacterial activity against Mycobacterium kansasii 6509/96 after 7 days by micromethod. The following applies: 6509/96, 168 h. Summed up: as §1
Test [9] relates to Mycobacterium kansasii. Description: Antimycobacterial activity against Mycobacterium kansasii 6509/96 after 14 days by micromethod. The note with it: 6509/96, 336 h. Summed up: as §1
Test [10] has as its system Mycobacterium kansasii. Description: Antimycobacterial activity against Mycobacterium kansasii 6509/96 after 21 days by micromethod. The following applies: 6509/96, 504 h. Summed up:
as §1

Test [11] has as its system Candida albicans. Kind of test: Antifungal activity against Candida albicans ATCC 44859 after 24 hrs by broth microdilution method. The note with it: ATCC 44859, 24 h. A general note: In broth dilution the organism is exposed to a series of concentrations in liquid medium.
Test [12] concerns Candida albicans. Kind of test: Antifungal activity against Candida albicans ATCC 44859 after 48 hrs by broth microdilution method. The following applies: ATCC 44859, 48 h.
For test [13], the system named is Candida tropicalis. Description: Antifungal activity against Candida tropicalis 156 after 24 hrs by broth microdilution method. The following applies: Candida tropicalis, 156, 24 h.
Test [14] has as its system Candida tropicalis. Kind of test: Antifungal activity against Candida tropicalis 156 after 48 hrs by broth microdilution method. The note with it: Candida tropicalis, 156, 48 h.
Test [15] deals with Pichia kudriavzevii. Kind of test: Antifungal activity against Candida krusei E28 after 24 hrs by broth microdilution method. The following applies: E28, 24 h.
Test [16] relates to Pichia kudriavzevii. Kind of test: Antifungal activity against Candida krusei E28 after 48 hrs by broth microdilution method. The note with it: E28, 48 h.
Test [17] concerns Nakaseomyces glabratus. Kind of test: Antifungal activity against Candida glabrata 20/I after 24 hrs by broth microdilution method.
In test [18] the test system is Nakaseomyces glabratus. Kind of test: Antifungal activity against Candida glabrata 20/I after 48 hrs by broth microdilution method.
Test [19] has as its system Trichosporon beigelii. Description: Antifungal activity against Trichosporon beigelii 1188 after 24 hrs by broth microdilution method. The note with it: Trichosporon beigelii, 1188, 24 h.
In test [20] the test system is Trichosporon beigelii. Description: Antifungal activity against Trichosporon beigelii 1188 after 48 hrs by broth microdilution method. The following applies: Trichosporon beigelii, 1188, 48 h.
The subject of test [21] is Aspergillus fumigatus. Description: Antifungal activity against Aspergillus fumigatus 231 after 24 hrs by broth microdilution method. The following applies: Aspergillus fumigatus, 231, 24 h.
Test [22] has as its system Aspergillus fumigatus. Description: Antifungal activity against Aspergillus fumigatus 231 after 48 hrs by broth microdilution method. The note with it: Aspergillus fumigatus, 231, 48 h.
Test [23] has as its system Lichtheimia corymbifera. Kind of test: Antifungal activity against Absidia corymbifera 272 after 24 hrs by broth microdilution method. The following applies: Lichtheimia corymbifera, 272, 24 h.
The test system of test [24] is Lichtheimia corymbifera. Description: Antifungal activity against Absidia corymbifera 272 after 48 hrs by broth microdilution method. The note with it: Lichtheimia corymbifera, 272, 48 h.
For test [25], the system named is Trichophyton mentagrophytes. Description: Antifungal activity against Trichophyton mentagrophytes after 24 hrs by broth microdilution method.
Test [26] deals with Trichophyton mentagrophytes. Description: Antifungal activity against Trichophyton mentagrophytes after 48 hrs by broth microdilution method.

Values after ≈ are worked out from the molar mass of the structure shown.

The term MIC denotes the smallest concentration in the dilution series that meets the test's criterion for growth inhibition.

On to `Nc1ccc(C(=O)O)c(O)c1` [AMINOSALICYLIC ACID], for which the MIC stood at 62.5 µM (≈ 9.57 µg/mL) in test [1]; 62.5 µM (≈ 9.57 µg/mL) in test [2]; 32 µM (≈ 4.9 µg/mL) against Mycobacterium avium [3]; 125 µM (≈ 19.1 µg/mL) against Mycobacterium avium [4]; 125 µM (≈ 19.1 µg/mL) with Mycobacterium kansasii [5]; 1000 µM (≈ 153 µg/mL) in the test on Mycobacterium kansasii [6]. Also, the MIC is > 1000 µM in the test with Mycobacterium kansasii [7], 32 µM (≈ 4.9 µg/mL) in the test with Mycobacterium kansasii [8], 125 µM (≈ 19.1 µg/mL) in the test on Mycobacterium kansasii [9] and 500 µM (≈ 76.6 µg/mL) in the test with Mycobacterium kansasii [10].

With `OC(Cn1cncn1)(Cn1cncn1)c1ccc(F)cc1F` [FLUCONAZOLE], the MIC against Candida albicans [11] is 0.06 µM (≈ 0.0184 µg/mL); in the test on Candida albicans [12], 0.12 µM (≈ 0.0368 µg/mL); against Candida tropicalis [13] it was 0.12 µM (≈ 0.0368 µg/mL); against Candida tropicalis [14], > 125 µM; with Pichia kudriavzevii [15], 3.91 µM (≈ 1.2 µg/mL); against Pichia kudriavzevii [16] it was 15.6 µM (≈ 4.78 µg/mL). The minimum inhibitory concentration (MIC) is 0.98 µM (≈ 0.3 µg/mL) against Nakaseomyces glabratus [17]; 3.91 µM (≈ 1.2 µg/mL) against Nakaseomyces glabratus [18]; 0.24 µM (≈ 0.0735 µg/mL) against Trichosporon beigelii [19]; 0.48 µM (≈ 0.147 µg/mL) in the test on Trichosporon beigelii [20]; > 125 µM against Aspergillus fumigatus [21]; > 125 µM in the test with Aspergillus fumigatus [22]. For the same compound, the MIC with Lichtheimia corymbifera [23] was > 125 µM; against Lichtheimia corymbifera [24], > 125 µM; in test [25], 1.95 µM (≈ 0.597 µg/mL); in [26], 3.91 µM (≈ 1.2 µg/mL).

For the compound `NNC(=O)c1ccncc1` [ISONIAZID], the MIC in test [1] is 0.5 µM (≈ 0.0686 µg/mL); in test [2] it was 0.5 µM (≈ 0.0686 µg/mL); against Mycobacterium avium [3], > 250 µM; with Mycobacterium avium [4], > 250 µM; in the test with Mycobacterium kansasii [5] it was > 250 µM; with Mycobacterium kansasii [6], > 250 µM. Besides, the minimum inhibitory concentration (MIC) with Mycobacterium kansasii [7] is > 250 µM; with Mycobacterium kansasii [8], 2 µM (≈ 0.274 µg/mL); with Mycobacterium kansasii [9] it was 4 µM (≈ 0.549 µg/mL); against Mycobacterium kansasii [10] it was 4 µM (≈ 0.549 µg/mL).

For the origin of these results see ChEMBL document CHEMBL1629494, “New amino acid esters of salicylanilides active against MDR-TB and other microbes” (Eur J Med Chem, 2010).
